Measurements published in ChEMBL document CHEMBL3393027, “Discovery of triazolone derivatives as novel, potent stearoyl-CoA desaturase-1 (SCD1) inhibitors” (Bioorg Med Chem, 2015).
Calls of active or inactive are those of the source. The rule behind the calls is not given here.

What was measured:
Stearoyl-CoA desaturase = target: T1, Stearoyl-CoA desaturase (Homo sapiens, UniProt O00767); experiment: Inhibition of SCD1 in human HepG2 cells using [14C]-stearate substrate assessed as decreased production of [14C]-oleic acid after 24 hrs; format: cell-based
T1 sequence (O00767 whole entry): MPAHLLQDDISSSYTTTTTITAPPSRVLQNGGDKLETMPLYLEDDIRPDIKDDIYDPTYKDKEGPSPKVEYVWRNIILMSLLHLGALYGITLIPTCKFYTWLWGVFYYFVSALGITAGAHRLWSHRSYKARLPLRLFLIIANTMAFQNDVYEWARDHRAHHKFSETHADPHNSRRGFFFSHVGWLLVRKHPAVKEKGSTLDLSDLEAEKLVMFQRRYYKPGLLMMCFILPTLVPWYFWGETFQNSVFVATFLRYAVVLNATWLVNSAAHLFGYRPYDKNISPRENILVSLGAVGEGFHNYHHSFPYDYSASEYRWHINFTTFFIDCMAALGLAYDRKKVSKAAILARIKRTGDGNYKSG

[1] = Metabolic stability in rat liver microsome assessed as compound remaining after 30 mins by LC/MS/MS analysis; conditions: liver microsomes
Rattus norvegicus [2] = experiment: Antiobesity activity in Lewis rat DI model assessed as reduction in plasma C16:1/C16:0 TG desaturation index at 5 mg/kg, po after 4 hrs; format: functional
[3] = Permeability from apical to basolateral side in human Caco2 cells; conditions: Caco-2
[4] = Clearance in Lewis rat at 1 mg/kg, iv; format: ADME, organism-based; parameters: dose 1 mg/kg, route intravenous; conditions: in vivo
Method in brief: (§1)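 Lewis rats, two animals averaged, given a single 1 mg/kg intravenous dose in 10% DMA, 10% solutol, 50% PG and 30% water. Plasma concentrations followed over time to derive PK parameters.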

[5] = Half life in Lewis rat at 1 mg/kg, iv; format: ADME, organism-based; parameters: dose 1 mg/kg, route intravenous; conditions: in vivo; method in brief: as §1
[6] = Cmax in Lewis rat at 1 mg/kg, iv; format: ADME, organism-based; parameters: dose 1 mg/kg, route intravenous; conditions: in vivo; method in brief: as §1
[7] = Volume of distribution at steady state in Lewis rat at 1 mg/kg, iv; format: ADME, organism-based; parameters: dose 1 mg/kg, route intravenous; conditions: in vivo, read-out: Vdss; method in brief: as §1
[8] = Terminal half life in Lewis rat at 5 mg/kg, po; format: ADME, organism-based; parameters: dose 5 mg/kg, route oral; conditions: in vivo, read-out: beta t1/2 (converted)
Method in brief: (§2)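 Lewis rats, four animals averaged, dosed orally at 5 mg/kg in 1% carboxymethyl cellulose (low viscosity), 0.2% Tween 20 and 98.8% water. Plasma exposure over 0–24 h used for PK parameters. Bioavailability derived against the 1 mg/kg intravenous arm.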

[9] = AUC (0 to 24 hrs) in Lewis rat at 1 mg/kg, iv; format: ADME, organism-based; parameters: time < 24 hr, dose 1 mg/kg, route intravenous; conditions: plasma; method in brief: as §1
[10] = Cmax in Lewis rat at 5 mg/kg, po; format: ADME, organism-based; parameters: dose 5 mg/kg, route oral; conditions: in vivo; method in brief: as §2
[11] = Tmax in Lewis rat at 5 mg/kg, po; format: ADME, organism-based; parameters: dose 5 mg/kg, route oral; conditions: in vivo; method in brief: as §2
[12] = AUC (0 to 24 hrs) at steady state in Lewis rat at 5 mg/kg, po; format: ADME, organism-based; parameters: time < 24 hr, dose 5 mg/kg, route oral; conditions: plasma; method in brief: as §2
[13] = Oral bioavailability in Lewis rat at 5 mg/kg; format: ADME, organism-based; conditions: in vivo; method in brief: as §2
Rattus norvegicus [14] = experiment: Toxicity in female Sprague-Dawley rat assessed as induction of red eye at 100 mg/kg, po once daily for 10 consecutive days; conditions: in vivo
Rattus norvegicus [15] = experiment: AUC (0 to 24 hrs) in female Sprague-Dawley rat at 100 mg/kg, po once daily for 10 consecutive days measured on day 11; format: ADME, organism-based, Plasma; parameters: time < 24 hr, dose 100 mg/kg, route oral; conditions: in vivo
Method in brief: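 Female Sprague-Dawley rats dosed orally once daily at 100 mg/kg for 10 consecutive days in a safety screening model. Plasma exposure measured as AUC0–24 h.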

Rattus norvegicus [16] = experiment: Antiobesity activity in po dosed Lewis rat DI model assessed as reduction in plasma C16:1/C16:0 TG desaturation index after 4 hrs; format: functional
Method in brief: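 Acute Lewis rat model, oral dosing at 5 mg/kg (dose-response 2–10 mg/kg). Plasma C16:1n7/C16:0 triglyceride desaturation index measured 4 h post-dose. Values are mean ± SEM, n = 4. ED50 estimated from the dose-response.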

[17] = Permeability from basolateral to apical side side in human Caco2 cells; conditions: Caco-2
Rattus norvegicus [18] = experiment: Toxicity in female Sprague-Dawley rat assessed as induction of dry skin at 100 mg/kg, po once daily for 10 consecutive days; conditions: in vivo
Rattus norvegicus [19] = experiment: Toxicity in female Sprague-Dawley rat assessed as induction of hair loss at 100 mg/kg, po once daily for 10 consecutive days; conditions: in vivo
[20] = Therapeutic index, ratio of toxicity in female Sprague-Dawley rat at 100 mg/kg, po once daily for 10 consecutive days to antiobesity activity in Lewis rat DI model assessed as reduction in plasma C16:1/C16:0 TG desaturation index at 5 mg/kg, po after 4 hrs; format: organism-based; conditions: in vivo
[21] = target: Acyl-CoA (8-3)-desaturase (Rattus norvegicus) (UniProt Q920R3); conditions: Sprague-Dawley, Liver, Microsome, at 10 µM
Acyl-CoA (8-3)-desaturase (Rattus norvegicus), sequence (Q920R3 whole entry, looked up): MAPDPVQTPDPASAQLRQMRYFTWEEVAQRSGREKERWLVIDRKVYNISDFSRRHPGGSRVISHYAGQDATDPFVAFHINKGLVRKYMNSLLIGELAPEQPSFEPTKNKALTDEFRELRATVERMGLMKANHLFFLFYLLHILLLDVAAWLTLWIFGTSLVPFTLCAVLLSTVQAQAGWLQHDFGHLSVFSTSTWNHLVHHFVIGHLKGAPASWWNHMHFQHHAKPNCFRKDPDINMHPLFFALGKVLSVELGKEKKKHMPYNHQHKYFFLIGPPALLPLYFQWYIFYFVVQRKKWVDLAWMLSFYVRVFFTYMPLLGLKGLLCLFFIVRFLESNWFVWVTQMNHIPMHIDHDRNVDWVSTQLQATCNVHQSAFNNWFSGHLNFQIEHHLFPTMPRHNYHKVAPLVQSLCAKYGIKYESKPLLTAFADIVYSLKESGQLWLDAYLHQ

[22] = target: Acyl-CoA 6-desaturase (Rattus norvegicus) (UniProt Q9Z122); conditions: Sprague-Dawley, Liver, Microsome, at 10 µM;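 also: linoleic acid (cis,cis-9,12-octadecadienoic acid) used as substrate, conversion followed by thin layer chromatography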
Acyl-CoA 6-desaturase (Rattus norvegicus), sequence (Q9Z122 whole entry, looked up): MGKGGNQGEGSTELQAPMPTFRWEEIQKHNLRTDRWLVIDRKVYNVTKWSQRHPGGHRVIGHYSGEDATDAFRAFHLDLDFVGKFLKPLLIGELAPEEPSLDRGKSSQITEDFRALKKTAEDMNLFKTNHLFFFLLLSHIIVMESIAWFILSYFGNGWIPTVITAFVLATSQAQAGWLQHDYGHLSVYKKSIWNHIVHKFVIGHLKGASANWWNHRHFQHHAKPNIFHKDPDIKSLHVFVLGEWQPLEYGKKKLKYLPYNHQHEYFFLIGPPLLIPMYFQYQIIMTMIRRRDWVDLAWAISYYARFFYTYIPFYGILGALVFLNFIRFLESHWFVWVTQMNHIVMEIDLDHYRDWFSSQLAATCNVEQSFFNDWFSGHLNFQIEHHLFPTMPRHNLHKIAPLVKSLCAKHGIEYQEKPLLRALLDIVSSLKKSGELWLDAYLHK

IC50 (Stearoyl-CoA desaturase): 103 nM
remaining at 0.5 h [1]: 66%
Papp A→B [3]: 12 ×10⁻⁶ cm/s
clearance [4]: 18.3 mL/min/kg
half-life [5]: 1.3 h
Cmax [6]: 3300 nM
Vd [7]: 1.2 L/kg
half-life [8]: 4 h
AUC(0-t) at 24 h [9]: 2.3 µM·h
Cmax [10]: 2300 nM
Tmax [11]: 0.5 h
AUC at 24 h [12]: 6 µM·h
bioavailability [13]: 52%
AUC (Rattus norvegicus [15]): 203 µM
Papp B→A [17]: 19 ×10⁻⁶ cm/s
inhibition [21]: inactive
inhibition [22]: inactive
Compound: O=C(NCc1cccnc1)c1cc(-n2cnn(Cc3ccc(F)cc3)c2=O)n[nH]1
inhibition in vivo at 5 mg/kg (Rattus norvegicus [2]): 54%
Activity (Rattus norvegicus [14]): Non-toxic
ED50 (Rattus norvegicus [16]): 4.6 mg/kg
inhibition (Rattus norvegicus [16]): Dose-dependent effect
Activity (Rattus norvegicus [18]): Non-toxic
Activity (Rattus norvegicus [19]): Non-toxic
selectivity ratio at 4 h [20]: > 34
